Measurements: ChEMBL document CHEMBL3351332 (J Med Chem, 2014)

How the values were obtained:
Cannabinoid receptor 1 [1] = target: T1, Cannabinoid receptor 1 (Homo sapiens, UniProt P21554); experiment: Antagonist activity at human CB1 receptor stably expressed in RD-HGA16 cells assessed as inhibition of CP55,940-induced calcium mobilization after 15 mins by FLIPR assay; format: functional, cell-based
Cannabinoid receptor 2 [2] = target: T2, Cannabinoid receptor 2 (Homo sapiens, UniProt P34972); experiment: Antagonist activity at human CB2 receptor stably expressed in CHO-RD-HGA16 cells assessed as inhibition of CP55,940-induced calcium mobilization at 10000 nM after 15 mins by FLIPR assay; format: functional, cell-based
Cannabinoid receptor 1 [3] = target: T1, Cannabinoid receptor 1; experiment: Agonist activity at human CB1 receptor stably expressed in RD-HGA16 cells assessed as calcium mobilization at 10000 nM after 15 mins by FLIPR assay relative to CP55,940; format: functional, cell-based
Method in brief: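 Cells plated at 25 000/well the day before in Ham's F12 with 10% FBS, then loaded 45 min at 37 °C with Calcium 5 dye in HBSS/20 mM HEPES/2.5 mM probenecid, pH 7.4. Vehicle pretreatment for 15 min at 37 °C; test compound added on-line, fluorescence read every 1 s over 90 s.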

Cannabinoid receptor 1 [4] = target: T1, Cannabinoid receptor 1; experiment: Displacement of [3H]CP55,940 from human CB1 receptor expressed in HEK293 cells after 1 hr by scintillation counting relative to control; format: cell-based
Cannabinoid receptor 1 [5] = target: T1, Cannabinoid receptor 1; experiment: Displacement of [3H]CP55,940 from human CB1 receptor expressed in HEK293 cells after 1 hr by scintillation counting; format: cell-based
Cannabinoid receptor 2 [6] = target: T2, Cannabinoid receptor 2; experiment: Antagonist activity at human CB2 receptor stably expressed in CHO-RD-HGA16 cells assessed as inhibition of CP55,940-induced calcium mobilization after 15 mins by FLIPR assay; format: functional, cell-based
Cannabinoid receptor 1 [7] = target: T1, Cannabinoid receptor 1; experiment: Allosteric modulation at human CB1 receptor stably expressed in RD-HGA16 cells assessed as inhibition of CP55,940-induced calcium mobilization after 15 mins by FLIPR assay; format: functional, cell-based
Method in brief: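 Cells plated the day before at 25 000/well and loaded 45 min at 37 °C with Calcium 5 dye in HBSS/20 mM HEPES/2.5 mM probenecid, pH 7.4. Fluorescence was read every 1 s for 90 s.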

T2 sequence (P34972 whole entry): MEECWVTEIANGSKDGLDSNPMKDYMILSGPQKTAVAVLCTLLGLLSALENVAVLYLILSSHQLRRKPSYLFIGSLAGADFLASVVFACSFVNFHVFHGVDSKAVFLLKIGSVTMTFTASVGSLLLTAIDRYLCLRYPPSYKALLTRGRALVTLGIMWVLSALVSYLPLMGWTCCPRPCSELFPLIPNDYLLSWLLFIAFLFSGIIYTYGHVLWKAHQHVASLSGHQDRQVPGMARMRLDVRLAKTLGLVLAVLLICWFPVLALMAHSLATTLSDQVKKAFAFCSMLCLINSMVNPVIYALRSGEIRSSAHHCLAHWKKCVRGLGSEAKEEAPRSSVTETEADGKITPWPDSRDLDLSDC
T1 sequence (P21554 whole entry): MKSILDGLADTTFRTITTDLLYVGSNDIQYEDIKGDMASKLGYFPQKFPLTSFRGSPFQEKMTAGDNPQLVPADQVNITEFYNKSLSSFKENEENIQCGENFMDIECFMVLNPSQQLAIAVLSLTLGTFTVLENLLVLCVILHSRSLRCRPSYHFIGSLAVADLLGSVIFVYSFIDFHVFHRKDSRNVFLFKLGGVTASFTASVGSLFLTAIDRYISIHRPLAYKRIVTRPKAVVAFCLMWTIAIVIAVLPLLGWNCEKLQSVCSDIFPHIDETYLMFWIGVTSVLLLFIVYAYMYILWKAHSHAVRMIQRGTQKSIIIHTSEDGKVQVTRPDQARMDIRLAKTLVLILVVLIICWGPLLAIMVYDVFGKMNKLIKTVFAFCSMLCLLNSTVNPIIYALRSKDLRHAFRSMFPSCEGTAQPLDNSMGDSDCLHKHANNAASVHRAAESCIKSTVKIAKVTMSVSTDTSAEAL

Structure (SMILES)	IC50 (Cannabinoid receptor 1 [1]) [µM]	inhibition (Cannabinoid receptor 2 [2]) [%]	Activity (Cannabinoid receptor 1 [3]) [%]	Emax (Cannabinoid receptor 1 [4]) [%]	EC50 (Cannabinoid receptor 1 [5]) [µM]	IC50 (Cannabinoid receptor 2 [6]) [µM]	Activity (Cannabinoid receptor 1 [7])	inhibition (Cannabinoid receptor 1 [1])
CCCCCCNc1cccc(-c2cccc(NC(=O)Nc3ccc(Cl)cc3)c2)n1	1.36	< 35	< 15	–	–	–	–	–
CCNc1cccc(-c2cccc(NC(=O)Nc3ccc(Cl)cc3)c2)n1	0.181	< 35	< 15	–	–	–	–	–
O=C(Nc1ccc(F)cc1)Nc1cccc(-c2cccc(N3CCCC3)n2)c1	0.032	< 35	23.2	172	0.207	–	–	–
Cc1cccc(C)c1NC(=O)Nc1cccc(-c2cccc(N3CCCC3)n2)c1	> 10	< 35	< 15	–	–	–	–	–
Cc1cc(C)cc(NC(=O)Nc2cccc(-c3cccc(N4CCCC4)n3)c2)c1	1.88	< 35	< 15	–	–	–	–	–
CCCCCNc1cccc(-c2cccc(NC(=O)Nc3ccc(Cl)cc3)c2)n1	0.867	< 35	< 15	–	–	–	–	–
O=C(Nc1ccccc1)Nc1cccc(-c2cccc(N3CCCC3)n2)c1	0.166	< 35	< 15	–	–	–	–	–
CC(=O)Nc1cccc(-c2cccc(NC(=O)Nc3ccc(Cl)cc3)c2)n1	0.251	–	47	–	–	5.12	–	–
CCCCNc1cccc(-c2cccc(NC(=O)Nc3ccc(Cl)cc3)c2)n1	0.093	< 35	26.5	161	1.52	–	–	–
CCN(CC)c1cccc(-c2cccc(NC(=O)Nc3ccc(Cl)cc3)c2)n1	0.125	< 35	< 15	–	–	–	–	–
O=C(Nc1cccc(-c2cccc(N3CCCC3)n2)c1)Nc1ccc(Cl)c(Cl)c1	0.161	–	< 15	–	–	> 10	–	–
CCCCN(CCCC)c1cccc(-c2cccc(NC(=O)Nc3ccc(Cl)cc3)c2)n1	0.693	< 35	< 15	–	–	–	–	–
O=C(Nc1cccc(-c2cccc(N3CCCC3)n2)c1)Nc1ccc2c(c1)OCO2	0.312	< 35	< 15	–	–	–	–	–
CCN(C)c1cccc(-c2cccc(NC(=O)Nc3ccc(Cl)cc3)c2)n1	0.0537	< 35	< 15	–	–	–	–	–
CCCCN(C)c1cccc(-c2cccc(NC(=O)Nc3ccc(Cl)cc3)c2)n1	0.104	< 35	22.1	–	–	–	–	–
N#Cc1ccc(NC(=O)Nc2cccc(-c3cccc(N4CCCC4)n3)c2)cc1	0.033	–	30	172	0.0552	> 10	Dose-dependent effect	–
CCCN(C)c1cccc(-c2cccc(NC(=O)Nc3ccc(Cl)cc3)c2)n1	0.156	< 35	< 15	–	–	–	–	–
CCCNc1cccc(-c2cccc(NC(=O)Nc3ccc(Cl)cc3)c2)n1	0.311	< 35	19.6	–	–	–	–	–
O=C(Nc1cccc(-c2cccc(N3CCCC3)n2)c1)Nc1ccc2ccccc2c1	0.888	< 35	< 15	–	–	–	–	–

Structure (SMILES)	IC50 (Cannabinoid receptor 1 [1]) [µM]	inhibition (Cannabinoid receptor 2 [2]) [%]	Activity (Cannabinoid receptor 1 [3]) [%]	Emax (Cannabinoid receptor 1 [4]) [%]	EC50 (Cannabinoid receptor 1 [5]) [µM]	IC50 (Cannabinoid receptor 2 [6]) [µM]	Activity (Cannabinoid receptor 1 [7])	inhibition (Cannabinoid receptor 1 [1])
Cc1ccc(NC(=O)Nc2cccc(-c3cccc(N4CCCC4)n3)c2)cc1	0.203	< 35	< 15	–	–	–	–	–
O=C(Nc1ccc(Cl)cc1)Nc1cccc(-c2cccc(N3CCCCC3)n2)c1	0.095	–	35	132	–	> 10	–	–
O=C(Nc1ccc([N+](=O)[O-])cc1)Nc1cccc(-c2cccc(N3CCCC3)n2)c1	0.1	< 35	27.9	–	–	–	–	–
O=C(Nc1ccc(Br)cc1)Nc1cccc(-c2cccc(N3CCCC3)n2)c1	0.098	< 35	< 15	–	–	–	–	–
O=C(Nc1ccc(Cl)nc1)Nc1cccc(-c2cccc(N3CCCC3)n2)c1	0.135	< 35	< 15	196	0.408	–	–	–
CNc1cccc(-c2cccc(NC(=O)Nc3ccc(Cl)cc3)c2)n1	0.317	< 35	< 15	–	–	–	–	–
CN(C)c1ccc(NC(=O)Nc2cccc(-c3cccc(N4CCCC4)n3)c2)cc1	1.64	< 35	< 15	–	–	–	–	–
O=C(Nc1ccc(Cl)cc1)Nc1cccc(-c2cccc(NC3CCCC3)n2)c1	0.501	–	35	–	–	> 10	–	–
CCc1c(C(=O)NCCc2ccc(N3CCCCC3)cc2)[nH]c2ccc(Cl)cc12	–	–	–	–	–	–	–	Dose-dependent effect
CN(C)c1cccc(-c2cccc(NC(=O)Nc3ccc(Cl)cc3)c2)n1	0.0274	< 35	< 15	184	0.663	–	Dose-dependent effect	–
O=C(Nc1cccc(Cl)c1)Nc1cccc(-c2cccc(N3CCCC3)n2)c1	0.228	< 35	19.6	–	–	–	–	–
CC(C)c1ccccc1NC(=O)Nc1cccc(-c2cccc(N3CCCC3)n2)c1	> 10	< 35	< 15	–	–	–	–	–
COc1cc(NC(=O)Nc2cccc(-c3cccc(N4CCCC4)n3)c2)cc(OC)c1OC	> 10	–	< 15	–	–	> 10	–	–
O=C(Nc1cccc(-c2cccc(N3CCCC3)n2)c1)Nc1cccc2ccccc12	> 10	< 35	< 15	–	–	–	–	–
O=C(Nc1ccc(Cl)cc1)Nc1cccc(-c2cccc(N3CCCC3)n2)c1	–	–	28.2	174	–	> 10	–	Dose-dependent effect
COc1ccc(NC(=O)Nc2cccc(-c3cccc(N4CCCC4)n3)c2)cc1	0.189	< 35	< 15	–	–	–	–	–
O=C(Nc1cc(Cl)cc(Cl)c1)Nc1cccc(-c2cccc(N3CCCC3)n2)c1	0.716	–	22.2	–	–	> 10	–	–
CCCN(CCC)c1cccc(-c2cccc(NC(=O)Nc3ccc(Cl)cc3)c2)n1	0.372	< 35	29	–	–	–	–	–
CCc1ccccc1NC(=O)Nc1cccc(-c2cccc(N3CCCC3)n2)c1	> 10	< 35	< 15	–	–	–	–	–
